ChEMBL document CHEMBL1142894, “Preparation of 5-aryl-3-alkylthio-l,2,4-triazoles and corresponding sulfones with antiinflammatory-analgesic activity” (Bioorg Med Chem, 2007)
Calls of active or inactive are those of the source. The calls are words filed in the database; no cut-off is given here.

Columns and labels:
Mus musculus [1] = test: Inhibition of p-benzoquinone-induced writhing in Swiss albino mouse at 100 mg/kg, po relative to control; assay type: functional
How it was run: (§1)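 Mice, n = 6 per group, dosed orally with a suspension in 0.5% sodium CMC. 60 min later, 0.1 ml/10 g of 2.5% […] p-benzoquinone in distilled water given ip. Abdominal writhes counted per animal for 15 min, starting 5 min after injection. Expressed as % change in mean writhing count versus vehicle controls.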

Mus musculus [2] = test: Analgesic activity against p-benzoquinone-induced abdominal constriction in Swiss albino mouse assessed as number of writhings at 100 mg/kg, po; assay type: functional, Abdomen
How it was run: (§2)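 Test samples given orally in 0.5% CMC; vehicle to controls. 60 min later, 2.5% (v/v) p-benzoquinone in distilled water, 0.1 ml/10 g, given i.p. Mice housed singly; writhes counted for 15 min starting 5 min after injection. Activity is % change from vehicle controls. n = 6; mean ± SEM.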

Mus musculus [3] = test: Inhibition of p-benzoquinone-induced writhing in Swiss albino mouse at 200 mg/kg, po relative to control; assay type: functional; how it was run: as §1
Mus musculus [4] = test: Analgesic activity against p-benzoquinone-induced abdominal constriction in Swiss albino mouse assessed as number of writhings at 200 mg/kg, po; assay type: functional, Abdomen; how it was run: as §2
Mus musculus [5] = test: Antiinflammatory activity against carrageenan-induced paw edema in Swiss albino mouse assessed as swelling thickness at 100 mg/kg, po after 270 mins; assay type: functional
How it was run: (§3)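 Oral dosing in 0.5% CMC; vehicle to controls. Then carrageenan (0.5 mg/25 ll, freshly suspended in 154 mM saline) injected into the right hind paw subplantar tissue; saline into the left paw. Right-left footpad thickness difference measured by dial gauge calliper every 90 min over 6 h. Inhibition % is relative to vehicle control. n = 6; mean ± SEM.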

Mus musculus [6] = test: Inhibition of carrageenan-induced paw edema in Swiss albino mouse at 100 mg/kg, po after 90 mins relative to control; assay type: functional; conditions: 1.5 h; how it was run: as §3
Mus musculus [7] = test: Acute toxicity in Swiss albino mouse assessed as lethal effect at 25 mg/kg/day, po after 72 hrs; assay type: organism-based; parameters: route oral; conditions: in vivo
How it was run: (§4)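 Oral single dose suspended in 0.5% carboxymethylcellulose, given after a 24 h fast; food and water returned 1 h after dosing. Vehicle-only controls. Mice observed at 1 h, then once daily for 72 h, for toxic signs and mortality.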

Mus musculus [8] = test: Antiinflammatory activity against carrageenan-induced paw edema in Swiss albino mouse assessed as swelling thickness at 100 mg/kg, po after 180 mins; assay type: functional; how it was run: as §3
Mus musculus [9] = test: Inhibition of carrageenan-induced paw edema in Swiss albino mouse at 100 mg/kg, po after 270 mins relative to control; assay type: functional; conditions: 4.5 h; how it was run: as §3
Mus musculus [10] = test: Acute toxicity in Swiss albino mouse assessed as lethal effect at 100 mg/kg/day, po after 72 hrs; assay type: organism-based; parameters: route oral; conditions: in vivo; how it was run: as §4
Mus musculus [11] = test: Acute toxicity in Swiss albino mouse assessed as lethal effect at 200 mg/kg/day, po after 72 hrs; assay type: organism-based; parameters: route oral; conditions: in vivo; how it was run: as §4
Mus musculus [12] = test: Antiinflammatory activity against carrageenan-induced paw edema in Swiss albino mouse assessed as swelling thickness at 100 mg/kg, po after 360 mins; assay type: functional; how it was run: as §3
Mus musculus [13] = test: Inhibition of carrageenan-induced paw edema in Swiss albino mouse at 100 mg/kg, po after 360 mins relative to control; assay type: functional; conditions: 6 h; how it was run: as §3
Mus musculus [14] = test: Acute toxicity in Swiss albino mouse assessed as lethal effect at 50 mg/kg/day, po after 72 hrs; assay type: organism-based; parameters: route oral; conditions: in vivo; how it was run: as §4
Mus musculus [15] = test: Antiinflammatory activity against carrageenan-induced paw edema in Swiss albino mouse assessed as swelling thickness at 100 mg/kg, po after 90 mins; assay type: functional; how it was run: as §3
Mus musculus [16] = test: Inhibition of carrageenan-induced paw edema in Swiss albino mouse at 100 mg/kg, po after 180 mins relative to control; assay type: functional; conditions: 3 h; how it was run: as §3
Mus musculus [17] = test: Gastric-ulcerogenic effect in Swiss albino mouse assessed as lesions at 100 mg/kg, po; assay type: functional, organism-based; parameters: dose 100 mg/kg
How it was run: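 Mice killed under deep ether anesthesia 3 h after the writhing test; the oral dose in 0.5% CMC was the one used in that test. Stomachs removed, opened along the great curvature and examined under a dissecting microscope for lesions or bleeding. Reported as ratio of ulceration; n = 6.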

Row | SMILES | inhibition in vivo at 100 mg/kg (Mus musculus [1]) [%] | Activity (Mus musculus [2]) | inhibition in vivo at 200 mg/kg (Mus musculus [3]) [%] | Activity (Mus musculus [4]) | Activity (Mus musculus [5]) | inhibition in vivo at 100 mg/kg (Mus musculus [6]) [%] | Activity (Mus musculus [7]) | Activity (Mus musculus [8]) | inhibition in vivo at 100 mg/kg (Mus musculus [9]) [%] | Activity (Mus musculus [10]) | Activity (Mus musculus [11]) | Activity (Mus musculus [12]) | inhibition in vivo at 100 mg/kg (Mus musculus [13]) [%] | Activity (Mus musculus [14]) | Activity (Mus musculus [15]) | inhibition in vivo at 100 mg/kg (Mus musculus [16]) [%] | Activity (Mus musculus [17])
1 | CC(=O)Oc1ccccc1C(=O)O [ASPIRIN] | 55.2 | 21.2 | 53.6 | 23.8 |  |  |  |  |  |  |  |  |  |  |  |  | 
2 | CSc1nc(-c2ccccc2)n[nH]1 | 15 | 40.2 |  |  | 47.6 10^-2mm | 14.9 | Non-toxic | 44.5 10^-2mm | 19 | Non-toxic | Non-toxic | 54.4 10^-2mm | 20.9 | Non-toxic | 38.1 10^-2mm | 13.6 | 
3 | CSc1nc(-c2ccccc2Cl)n[nH]1 | 11.6 | 41.8 |  |  | 52.8 10^-2mm | 4.7 | Non-toxic | 48.8 10^-2mm | 10.2 | Non-toxic | Non-toxic | 57 10^-2mm | 17.2 | Non-toxic | 42.7 10^-2mm | 5.2 | Active
